Experimental data reported in ChEMBL document CHEMBL1122329, “Synthesis and antianxiety activity of (omega-piperazinylalkoxy)indan derivatives” (J Med Chem, 1983).

Experiments:
[1] = system: Mus musculus; experiment: Anti-morphine activity against morphine-induced Straub''s tail reaction in mice expressed as % inhibition at 25 mg/kg peroral administration; assay type: functional; settings: route oral
Method in brief: (§1)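 Six mice per group received test compounds orally 1 h before morphine (20 mg/kg ip). Straub's tail reaction was scored as the index of morphine's CNS stimulant action.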

[2] = system: Mus musculus; experiment: Cataleptogenic action in mice on peroral administration; value may range from 30 to 71; assay type: functional; settings: po
Method in brief: (§2)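 Six mice per group were dosed orally 1 h before testing. Forepaws were placed on a horizontal steel bar to force an abnormal posture. Holding the posture over 30 s counted as catalepsy. ED50 was the dose giving catalepsy in 50% of animals, with 95% confidence limits.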

[3] = Toxicity on peroral administration to mice; assay type: organism-based; settings: mouse, in vivo, po
Method in brief: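 Oral dosing to mice, eight per group; LD50 calculated by Litchfield-Wilcoxon method.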

[4] = system: Mus musculus; experiment: Anti-fighting potency against foot shock induced fighting behavior in mice expressed as % inhibition at 25 mg/kg peroral administration; assay type: functional; settings: route oral
[5] = system: Rattus norvegicus; experiment: Evaluated for neuroleptic-like property using anti-methamphetamine test in rats on peroral administration; assay type: functional; settings: po
Method in brief: (§3)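 Groups of six rats were dosed orally, then given methamphetamine 5 mg/kg ip 1 h later. Stereotypy was scored 0–4: sleep/eyes closed 0, motionless/eyes open 1, moving around cage 2, sniffing 3, continuous licking or gnawing 4. ED50 was the dose halving mean score versus controls, with 95% confidence limits.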

[6] = system: Mus musculus; experiment: Evaluated for hypothermic activity in mice at 30 mg/kgo n peroral administration; assay type: functional; settings: dose 30 mg/kg; route oral
Method in brief: (§4)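 Six mice per group were dosed orally 1 h before testing. Rectal temperature was read with an electronic thermometer. Results are given as degrees of hypothermia (Δt °C) versus an untreated group.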

[7] = system: Rattus norvegicus; experiment: Evaluated for neuroleptic-like property using open-field test in rats(increase in ambulation at 3 to 20 mg/kg on peroral administration; value may range from 11.9 to 23.1; assay type: functional; settings: dose mg/kg 3-20, route oral
[8] = system: Mus musculus; experiment: Anti-morphine activity against the morphine-induced Straub's tail reaction in mice on peroral administration; assay type: functional; settings: po
Method in brief: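 Mice, six per group, dosed orally with test compound 1 h before morphine (20 mg/kg ip); Straub's tail reaction scored as index of morphine CNS stimulation.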

[9] = Ratio of muscle relaxant action to antifighting effect; assay type: functional
Method in brief: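 Muscle relaxation was measured by traction test in mice (eight per group), 1 h after oral dosing. Forepaws were placed on a horizontal wire bar 30 cm high. Failure to bring the hind feet onto the wire within 5 s counted as relaxation. This action was set in ratio with the antifighting effect.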

[10] = system: Rattus norvegicus; experiment: Evaluated for neuroleptic-like property using open-field test in rats(increase in ambulation at 3 to 20mg/kg on peroral administration; value may range from 8.1 to 13.2; assay type: functional; settings: po
[11] = system: Mus musculus; experiment: Anti-morphine activity against the morphine-induced Straub''s tail reaction in mice expressed as % inhibition at 25 mg/kg peroral administration; assay type: functional; settings: route oral; method in brief: as §1
[12] = system: Mus musculus; experiment: Cataleptogenic action in mice on peroral administration; value ranges from 26-93; assay type: functional; settings: po; method in brief: as §2
[13] = system: Mus musculus; experiment: Evaluated for hypothermic activity in mice at 30 mg/kg on peroral administration; assay type: functional; settings: route oral; method in brief: as §4
[14] = system: Rattus norvegicus; experiment: Evaluated for neuroleptic-like property using anti-methamphetamine test in rats on peroral administration; value may range from 20 to 79; assay type: functional; settings: po; method in brief: as §3
[15] = system: Mus musculus; experiment: Cataleptogenic action in mice on peroral administration; assay type: functional; settings: po; method in brief: as §2
[16] = system: Rattus norvegicus; experiment: Evaluated for neuroleptic-like property using open-field test in rats(increase in ambulation at 3 to 20 mg/kg on peroral administration; assay type: functional; settings: dose mg/kg 3-20, route oral

Row | Compound | inhibition in vivo at 25 mg/kg [1] [%] | ED50 [2] [mg/kg] | LD50 [3] [mg/kg] | inhibition in vivo at 25 mg/kg [4] [%] | ED50 [5] [mg/kg] | Delta t [6] [°C] | ED50 [7] [mg/kg] | ED50 [8] [mg/kg] | Ratio [9] | ED50 [10] [mg/kg] | inhibition in vivo at 25 mg/kg [11] [%] | ED50 [12] [mg/kg] | Delta t [13] | ED50 [14] [mg/kg] | ED50 [15] [mg/kg] | ED50 [16] [mg/kg]
1 | Cc1cc2c(cc1OCCCN1CCN(c3ccccc3)CC1)CCC2.Cl.Cl | 94 | 56 | > 2000 | 83 | > 100 | -2.5 | 16.6 | 16 | 5.41 |  |  |  |  |  |  | 
2 | Cl.Cl.Fc1ccc(N2CCN(CCCOc3ccc4c(c3)CCC4)CC2)cc1 |  |  | > 2000 | 88 |  |  |  |  | 3.73 | 10.3 | 100 | 50 | -5 °C | 43 |  | 
3 | CN(C)CCCN1c2ccccc2Sc2ccc(Cl)cc21 [CHLORPROMAZINE] |  |  |  |  | 15 |  |  |  |  |  |  |  | -1.5 |  | 17 | 10.1
